From ChEMBL document CHEMBL4765454, “Betulinic acid derived amides are highly cytotoxic, apoptotic and selective” (Eur J Med Chem, 2020)
Active and inactive are the calls of the source. The rule behind the calls is not given here.

Legend:
A-375 [1] = assay: Induction of apoptosis in human A375 cells assessed as necrotic cells at 4.8 uM measured after 48 hrs by Annexin V-FITC/propidium iodide staining based flow cytometry (reference value: 0.547%); type: functional
A-375 [2] = assay: Cytotoxicity against human A-375 cells assessed as reduction in cell viability incubated for 72 hrs by SRB assay; type: functional, cell-based; conditions: Homo sapiens, A-375, 72 h; read-out: EC50
FaDu = assay: Cytotoxicity against human FaDu cells assessed as reduction in cell viability incubated for 72 hrs by SRB assay; type: functional, cell-based; conditions: Homo sapiens, FaDu, 72 h; read-out: EC50
[3] = Selectivity ratio of EC50 for mouse NIH3T3 cells to EC50 for human MCF7 cells; type: toxicity; conditions: NIH3T3 cells versus MCF7 cells, read-out: Ratio EC50
A-375 [4] = assay: Cell cycle arrest in human A375 cells assessed as accumulation at S phase measured after 24 hrs by propidium iodide staining based flow cytometry (reference value: 47.46%); type: functional
A-375 [5] = assay: Induction of apoptosis in human A375 cells assessed as blebbing at 4.8 uM measured after 48 hrs by microscopic analysis; type: functional, cell-based
How it was run: (§1)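 A375 cells treated at 3.0, 4.8 or 6.2 µM and inspected by light microscopy after 24 h or 48 h. Cell number and morphology were scored for apoptotic features: shrinkage, strangulation and blebbing.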

[6] = Selectivity ratio of EC50 for mouse NIH3T3 cells to EC50 for human FaDu cells
A-375 [7] = assay: Cell cycle arrest in human A375 cells assessed as accumulation at S phase measured after 48 hrs by propidium iodide staining based flow cytometry (reference value: 31.3%); type: functional
A-375 [8] = assay: Induction of apoptosis in human A375 cells assessed as late apoptotic cells at 4.8 uM measured after 24 hrs by Annexin V-FITC/propidium iodide staining based flow cytometry (reference value: 7.352%); type: functional
A-375 [9] = assay: Cell cycle arrest in human A375 cells assessed as accumulation at G2/M phase measured after 24 hrs by propidium iodide staining based flow cytometry (reference value: 7.48%); type: functional
MCF7 = assay: Cytotoxicity against human MCF7 cells assessed as reduction in cell viability incubated for 72 hrs by SRB assay; type: functional, cell-based; conditions: Homo sapiens, MCF7, 72 h; read-out: EC50
A-375 [10] = assay: Induction of apoptosis in human A375 cells assessed as early apoptotic cells at 4.8 uM measured after 48 hrs by Annexin V-FITC/propidium iodide staining based flow cytometry (reference value: 1.622%); type: functional
[11] = Selectivity ratio of EC50 for mouse NIH3T3 cells to EC50 for human A2780 cells; type: toxicity; conditions: NIH3T3 cells versus A2780 cells, read-out: Ratio EC50
[12] = Selectivity ratio of EC50 for mouse NIH3T3 cells to EC50 for human HT-29 cells; type: toxicity; conditions: NIH3T3 cells versus HT-29 cells, read-out: Ratio EC50
A-375 [13] = assay: Induction of apoptosis in human A375 cells assessed as viable cells at 4.8 uM measured after 48 hrs by Annexin V-FITC/propidium iodide staining based flow cytometry (reference value: 92.723%); type: functional; conditions: read-out: Activity
A-375 [14] = assay: Cell cycle arrest in human A375 cells assessed as accumulation at subG1 phase measured after 24 hrs by propidium iodide staining based flow cytometry (reference value: 0.46%); type: functional
A-375 [15] = assay: Induction of apoptosis in human A375 cells assessed as necrotic cells at 4.8 uM measured after 24 hrs by Annexin V-FITC/propidium iodide staining based flow cytometry (reference value: 0.331%); type: functional
A-375 [16] = assay: Induction of apoptosis in human A375 cells assessed as viable cells at 4.8 uM measured after 24 hrs by Annexin V-FITC/propidium iodide staining based flow cytometry (reference value: 90.123%); type: functional; conditions: read-out: Activity
A-375 [17] = assay: Cell cycle arrest in human A375 cells assessed as accumulation at G1 phase measured after 48 hrs by propidium iodide staining based flow cytometry (reference value: 57.3%); type: functional
A-375 [18] = assay: Induction of apoptosis in human A375 cells assessed as late apoptotic cells at 4.8 uM measured after 48 hrs by Annexin V-FITC/propidium iodide staining based flow cytometry (reference value: 5.108%); type: functional
A-375 [19] = assay: Induction of apoptosis in human A375 cells assessed as early apoptotic cells at 4.8 uM measured after 24 hrs by Annexin V-FITC/propidium iodide staining based flow cytometry (reference value: 2.194%); type: functional
A-375 [20] = assay: Induction of apoptosis in human A375 cells assessed as cell shrinkage at 4.8 uM measured after 48 hrs by microscopic analysis; type: functional, cell-based; how it was run: as §1
A-375 [21] = assay: Cell cycle arrest in human A375 cells assessed as accumulation at G1 phase measured after 24 hrs by propidium iodide staining based flow cytometry (reference value: 44.59%); type: functional
A-375 [22] = assay: Cell cycle arrest in human A375 cells assessed as accumulation at subG1 phase measured after 48 hrs by propidium iodide staining based flow cytometry (reference value: 0.57%); type: functional
A2780 = assay: Cytotoxicity against human A2780 cells assessed as reduction in cell viability incubated for 72 hrs by SRB assay; type: functional, cell-based; conditions: Homo sapiens, A2780, 72 h; read-out: EC50
A-375 [23] = assay: Induction of apoptosis in human A375 cells at 4.8 uM measured after 24 hrs by microscopic analysis; type: functional, cell-based; how it was run: as §1
A-375 [24] = assay: Cell cycle arrest in human A375 cells assessed as accumulation at G2/M phase measured after 48 hrs by propidium iodide staining based flow cytometry (reference value: 10.83%); type: functional
A-375 [25] = assay: Induction of apoptosis in human A375 cells assessed as strangulation at 4.8 uM measured after 48 hrs by microscopic analysis; type: functional, cell-based; how it was run: as §1
NIH3T3 = assay: Cytotoxicity against mouse NIH3T3 cells assessed as reduction in cell viability incubated for 72 hrs by SRB assay; type: cell-based; conditions: Mus musculus, NIH3T3, 72 h; read-out: EC50
HT-29 = assay: Cytotoxicity against human HT-29 cells assessed as reduction in cell viability incubated for 72 hrs by SRB assay; type: functional, cell-based; conditions: Homo sapiens, HT-29, 72 h; read-out: EC50
[26] = Selectivity ratio of EC50 for mouse NIH3T3 cells to EC50 for human A375 cells; type: toxicity; conditions: NIH3T3 cells versus A375 cells, read-out: Ratio EC50
A-375 [27] = assay: Induction of apoptosis in human A375 cells assessed as late apoptotic cells at 6.2 uM measured after 24 hrs by Annexin V-FITC/propidium iodide staining based flow cytometry (reference value: 7.352%); type: functional
A-375 [28] = assay: Induction of apoptosis in human A375 cells assessed as cell shrinkage at 6.2 uM measured after 48 hrs by microscopic analysis; type: functional, cell-based; how it was run: as §1
A-375 [29] = assay: Induction of apoptosis in human A375 cells assessed as strangulation at 6.2 uM measured after 48 hrs by microscopic analysis; type: functional, cell-based; how it was run: as §1
A-375 [30] = assay: Induction of apoptosis in human A375 cells assessed as viable cells at 6.2 uM measured after 48 hrs by Annexin V-FITC/propidium iodide staining based flow cytometry (reference value: 92.723%); type: functional; conditions: read-out: Activity
A-375 [31] = assay: Induction of apoptosis in human A375 cells assessed as necrotic cells at 6.2 uM measured after 48 hrs by Annexin V-FITC/propidium iodide staining based flow cytometry (reference value: 0.547%); type: functional
A-375 [32] = assay: Induction of apoptosis in human A375 cells assessed as viable cells at 6.2 uM measured after 24 hrs by Annexin V-FITC/propidium iodide staining based flow cytometry (reference value: 90.123%); type: functional; conditions: read-out: Activity
A-375 [33] = assay: Induction of apoptosis in human A375 cells assessed as early apoptotic cells at 6.2 uM measured after 24 hrs by Annexin V-FITC/propidium iodide staining based flow cytometry (reference value: 2.194%); type: functional
A-375 [34] = assay: Induction of apoptosis in human A375 cells assessed as early apoptotic cells at 6.2 uM measured after 48 hrs by Annexin V-FITC/propidium iodide staining based flow cytometry (reference value: 1.622%); type: functional
A-375 [35] = assay: Induction of apoptosis in human A375 cells assessed as necrotic cells at 6.2 uM measured after 24 hrs by Annexin V-FITC/propidium iodide staining based flow cytometry (reference value: 0.331%); type: functional
A-375 [36] = assay: Induction of apoptosis in human A375 cells assessed as blebbing at 6.2 uM measured after 48 hrs by microscopic analysis; type: functional, cell-based; how it was run: as §1
A-375 [37] = assay: Induction of apoptosis in human A375 cells assessed as late apoptotic cells at 6.2 uM measured after 48 hrs by Annexin V-FITC/propidium iodide staining based flow cytometry (reference value: 5.108%); type: functional
A-375 [38] = assay: Induction of apoptosis in human A375 cells at 6.2 uM measured after 24 hrs by microscopic analysis; type: functional, cell-based; how it was run: as §1

Row | SMILES | EC50 (A-375 [2]) | EC50 (FaDu) | selectivity ratio [3] | Activity (A-375 [4]) | Ratio EC50 [6] | Activity (A-375 [7]) | Activity (A-375 [9]) | EC50 (MCF7) | selectivity ratio [11] | selectivity ratio [12] | Activity (A-375 [14]) | Activity (A-375 [17]) | Activity (A-375 [21]) | Activity (A-375 [22]) | EC50 (A2780) | Activity (A-375 [24]) | EC50 (NIH3T3) | EC50 (HT-29) | selectivity ratio [26] | other results
1 | C=C(C)[C@@H]1CC[C@]2(C(=O)Nc3cccc4ncccc34)CC[C@]3(C)[C@H](CC[C@@H]4[C@@]5(C)C[C@H](OC(C)=O)[C@H](OC(C)=O)C(C)(C)[C@@H]5CC[C@]43C)[C@@H]12 | 2.9 µM | 3.49 µM | 19.2 | 58.53% | 34.4 | 57.06% | 0.43% | 6.26 µM | 37 | 4 | 3.53% | 31.39% | 37.51% | 11.49% | 3.24 µM | 0% | > 120 µM | > 30 µM |  | Activity (A-375 [1]): 1.342%; Activity (A-375 [5]): Active; Activity (A-375 [8]): 10.295%; Activity (A-375 [10]): 18.861%; viability at 4.8 µM (A-375 [13]): 67.4%; Activity (A-375 [15]): 0.749%; viability at 4.8 µM (A-375 [16]): 80.4%; Activity (A-375 [18]): 12.388%; Activity (A-375 [19]): 6.495%; Activity (A-375 [20]): Active; Activity (A-375 [23]): Active; Activity (A-375 [25]): Active
2 | CC(=O)O[C@H]1C[C@]2(C)[C@H]3CC[C@@H]4[C@H]5[C@H](C(C)=O)CC[C@]5(C(=O)O)CC[C@@]4(C)[C@]3(C)CC[C@H]2C(C)(C)[C@H]1OC(C)=O | 22.5 µM | > 30 µM | 0.3 |  | 0.3 |  |  | > 30 µM | 0.3 | 0.3 |  |  |  |  | > 30 µM |  | 9.57 µM | > 30 µM | 0.4 | 
3 | C=C(C)[C@@H]1CC[C@]2(C(=O)O)CC[C@]3(C)[C@H](CC[C@@H]4[C@@]5(C)C=C(O)C(=O)C(C)(C)[C@@H]5CC[C@]43C)[C@@H]12 | 13.8 µM | 14.1 µM | 1.1 |  | 0.9 |  |  | 12 µM | 1.2 | 0.5 |  |  |  |  | 10.5 µM |  | 12.8 µM | 26.1 µM | 0.9 | 
4 | C=C(C)[C@@H]1CC[C@]2(C(=O)O)CC[C@]3(C)[C@H](CC[C@@H]4[C@@]5(C)C[C@H](O)[C@H](O)C(C)(C)[C@@H]5CC[C@]43C)[C@@H]12 | 11.2 µM | 16.5 µM | 1.1 |  | 1 |  |  | 15.8 µM | 1.4 | 1 |  |  |  |  | 12.3 µM |  | 17.3 µM | 17.7 µM | 1.5 | 
5 | C=C(C)[C@@H]1CC[C@]2(C(=O)NCc3ccccc3)CC[C@]3(C)[C@H](CC[C@@H]4[C@@]5(C)C[C@H](OC(C)=O)[C@H](OC(C)=O)C(C)(C)[C@@H]5CC[C@]43C)[C@@H]12 | 3.14 µM | 5.4 µM | 6.2 | 30.27% | 13 | 21.92% | 0% | 11.3 µM | 15.8 | 3.4 | 5.98% | 52.38% | 63.76% | 25.69% | 4.42 µM | 0% | > 70 µM | 20.7 µM |  | Activity (A-375 [27]): 7.93%; Activity (A-375 [28]): Active; Activity (A-375 [29]): Active; viability at 6.2 µM (A-375 [30]): 34.3%; Activity (A-375 [31]): 1.449%; viability at 6.2 µM (A-375 [32]): 81.9%; Activity (A-375 [33]): 9.546%; Activity (A-375 [34]): 44.187%; Activity (A-375 [35]): 0.667%; Activity (A-375 [36]): Active; Activity (A-375 [37]): 20.078%; Activity (A-375 [38]): Active
6 | C=C(C)[C@@H]1CC[C@]2(C(=O)O)CC[C@]3(C)[C@H](CC[C@@H]4[C@@]5(C)C[C@H](OC(C)=O)[C@H](OC(C)=O)C(C)(C)[C@@H]5CC[C@]43C)[C@@H]12 | 15.8 µM | 13.5 µM | 1.3 |  | 1 |  |  | 11.2 µM | 1.6 | 0.8 |  |  |  |  | 8.68 µM |  | 14.1 µM | 17.4 µM | 0.9 | 
